According to ChEMBL document CHEMBL5376013, “Design, synthesis and biological evaluation of novel morpholinopyrimidine-5-carbonitrile derivatives as dual PI3K/mTOR inhibitors” (RSC Med Chem, 2024):

Legend:
Type in all cases: functional
Details in all cases: read-out: GI
CCRF-CEM = experiment: Antitumor activity against human CCRF-CEM cells assessed as growth inhibition at 10 uM relative to control
In short: (§1)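 After drug addition, plates were incubated 48 h at 37 °C under 5% CO2. Adherent cells were fixed with cold TCA (10% final, 60 min, 4 °C) and suspension cells with 16% final TCA. Staining used 0.4% SRB in 1% acetic acid, solubilized in 10 mM trizma, read at A515. Percent growth was calculated from time-zero, control and treated absorbances.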

K562 = experiment: Antitumor activity against human K562 cells assessed as growth inhibition at 10 uM relative to control; in short: as §1
MOLT-4 = experiment: Antitumor activity against human MOLT-4 cells assessed as growth inhibition at 10 uM relative to control; in short: as §1
RPMI-8226 = experiment: Antitumor activity against human RPMI-8226 cells assessed as growth inhibition at 10 uM relative to control; in short: as §1
SR = experiment: Antitumor activity against human SR cells assessed as growth inhibition at 10 uM relative to control
In short: (§2)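 Drug exposure 48 h at 37 °C, 5% CO2. Adherent cells fixed with cold TCA (10% final), suspension cells with TCA (16% final). Stained with 0.4% SRB in 1% acetic acid, dissolved in 10 mM Tris, A515. Growth relative to time-zero and untreated control.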

A549 = experiment: Antitumor activity against human A549 cells assessed as growth inhibition at 10 uM relative to control; in short: as §1
HOP-62 = experiment: Antitumor activity against human HOP-62 cells assessed as growth inhibition at 10 uM relative to control; in short: as §1
HOP-92 = experiment: Antitumor activity against human HOP-92 cells assessed as growth inhibition at 10 uM relative to control; in short: as §1
NCI-H226 = experiment: Antitumor activity against human NCI-H226 cells assessed as growth inhibition at 10 uM relative to control; in short: as §1
NCI-H23 = experiment: Antitumor activity against human NCI-H23 cells assessed as growth inhibition at 10 uM relative to control; in short: as §1
NCI-H522 = experiment: Antitumor activity against human NCI-H522 cells assessed as growth inhibition at 10 uM relative to control; in short: as §1
COLO 205 = experiment: Antitumor activity against human COLO 205 cells assessed as growth inhibition at 10 uM relative to control; in short: as §1
HCT-116 = experiment: Antitumor activity against human HCT-116 cells assessed as growth inhibition at 10 uM relative to control; in short: as §1
HCT-15 = experiment: Antitumor activity against human HCT-15 cells assessed as growth inhibition at 10 uM relative to control; in short: as §1
HT-29 = experiment: Antitumor activity against human HT-29 cells assessed as growth inhibition at 10 uM relative to control; in short: as §1
KM12 = experiment: Antitumor activity against human KM12 cells assessed as growth inhibition at 10 uM relative to control; in short: as §1
SW-620 = experiment: Antitumor activity against human SW-620 cells assessed as growth inhibition at 10 uM relative to control; in short: as §2
SF-268 = experiment: Antitumor activity against human SF-268 cells assessed as growth inhibition at 10 uM relative to control; in short: as §1
SF-539 = experiment: Antitumor activity against human SF-539 cells assessed as growth inhibition at 10 uM relative to control; in short: as §1
SNB-19 = experiment: Antitumor activity against human SNB-19 cells assessed as growth inhibition at 10 uM relative to control; in short: as §2
SNB-75 = experiment: Antitumor activity against human SNB-75 cells assessed as growth inhibition at 10 uM relative to control; in short: as §2
U-251 = experiment: Antitumor activity against human U-251 cells assessed as growth inhibition at 10 uM relative to control; in short: as §2
LOX IMVI = experiment: Antitumor activity against human LOX IMVI cells assessed as growth inhibition at 10 uM relative to control; in short: as §1
Malme-3M = experiment: Antitumor activity against human Malme-3M cells assessed as growth inhibition at 10 uM relative to control; in short: as §1
SK-MEL-2 = experiment: Antitumor activity against human SK-MEL-2 cells assessed as growth inhibition at 10 uM relative to control; in short: as §1
SK-MEL-28 = experiment: Antitumor activity against human SK-MEL-28 cells assessed as growth inhibition at 10 uM relative to control; in short: as §2
SK-MEL-5 = experiment: Antitumor activity against human SK-MEL-5 cells assessed as growth inhibition at 10 uM relative to control; in short: as §2
UACC-257 = experiment: Antitumor activity against human UACC-257 cells assessed as growth inhibition at 10 uM relative to control; in short: as §2
UACC-62 = experiment: Antitumor activity against human UACC-62 cells assessed as growth inhibition at 10 uM relative to control; in short: as §2
OVCAR-3 = experiment: Antitumor activity against human OVCAR-3 cells assessed as growth inhibition at 10 uM relative to control; in short: as §1
OVCAR-4 = experiment: Antitumor activity against human OVCAR-4 cells assessed as growth inhibition at 10 uM relative to control; in short: as §1
NCI/ADR-RES = experiment: Antitumor activity against human NCI-ADR-RES cells assessed as growth inhibition at 10 uM relative to control; in short: as §1
SK-OV-3 = experiment: Antitumor activity against human SK-OV-3 cells assessed as growth inhibition at 10 uM relative to control; in short: as §2
786-0 = experiment: Antitumor activity against human 786-0 cells assessed as growth inhibition at 10 uM relative to control; in short: as §1
ACHN = experiment: Antitumor activity against human ACHN cells assessed as growth inhibition at 10 uM relative to control; in short: as §1
CAKI-1 = experiment: Antitumor activity against human CAKI-1 cells assessed as growth inhibition at 10 uM relative to control; in short: as §1
RXF 393 = experiment: Antitumor activity against human RXF 393 cells assessed as growth inhibition at 10 uM relative to control; in short: as §1
SN12C = experiment: Antitumor activity against human SN12C cells assessed as growth inhibition at 10 uM relative to control; in short: as §2
UO-31 = experiment: Antitumor activity against human UO-31 cells assessed as growth inhibition at 10 uM relative to control; in short: as §2
PC-3 = experiment: Antitumor activity against human PC-3 cells assessed as growth inhibition at 10 uM relative to control; in short: as §1
DU-145 = experiment: Antitumor activity against human DU-145 cells assessed as growth inhibition at 10 uM relative to control; in short: as §1
MCF7 = experiment: Antitumor activity against human MCF7 cells assessed as growth inhibition at 10 uM relative to control; in short: as §1
MDA-MB-231 = experiment: Antitumor activity against human MDA-MB-231 cells assessed as growth inhibition at 10 uM relative to control; in short: as §1
BT-549 = experiment: Antitumor activity against human BT-549 cells assessed as growth inhibition at 10 uM relative to control; in short: as §1
T47D = experiment: Antitumor activity against human T47D cells assessed as growth inhibition at 10 uM relative to control; in short: as §2
MDA-MB-468 = experiment: Antitumor activity against human MDA-MB-468 cells assessed as growth inhibition at 10 uM relative to control; in short: as §1

N#Cc1c(-c2ccc(Cl)cc2)nc(N2NC(=O)CC2=N)nc1N1CCOCC1
inhibition of growth at 10 µM (CCRF-CEM): < 1% | inhibition of growth at 10 µM (K562): < 1% | inhibition of growth at 10 µM (MOLT-4): < 1% | inhibition of growth at 10 µM (RPMI-8226): < 1% | inhibition of growth at 10 µM (SR): < 1% | inhibition of growth at 10 µM (A549): < 1% | inhibition of growth at 10 µM (HOP-62): < 1% | inhibition of growth at 10 µM (HOP-92): 12.6% | inhibition of growth at 10 µM (NCI-H226): < 1% | inhibition of growth at 10 µM (NCI-H23): < 1% | inhibition of growth at 10 µM (NCI-H522): 13.6% | inhibition of growth at 10 µM (COLO 205): < 1% | inhibition of growth at 10 µM (HCT-116): < 1% | inhibition of growth at 10 µM (HCT-15): < 1% | inhibition of growth at 10 µM (HT-29): < 1% | inhibition of growth at 10 µM (KM12): < 1% | inhibition of growth at 10 µM (SW-620): < 1% | inhibition of growth at 10 µM (SF-268): < 1% | inhibition of growth at 10 µM (SF-539): < 1% | inhibition of growth at 10 µM (SNB-19): < 1% | inhibition of growth at 10 µM (SNB-75): 24.3% | inhibition of growth at 10 µM (U-251): < 1% | inhibition of growth at 10 µM (LOX IMVI): < 1% | inhibition of growth at 10 µM (Malme-3M): 58% | inhibition of growth at 10 µM (SK-MEL-2): < 1% | inhibition of growth at 10 µM (SK-MEL-28): < 1% | inhibition of growth at 10 µM (SK-MEL-5): < 1% | inhibition of growth at 10 µM (UACC-257): < 1% | inhibition of growth at 10 µM (UACC-62): 86.2% | inhibition of growth at 10 µM (OVCAR-3): < 1% | inhibition of growth at 10 µM (OVCAR-4): < 1% | inhibition of growth at 10 µM (NCI/ADR-RES): < 1% | inhibition of growth at 10 µM (SK-OV-3): < 1% | inhibition of growth at 10 µM (786-0): < 1% | inhibition of growth at 10 µM (ACHN): < 1% | inhibition of growth at 10 µM (CAKI-1): < 1% | inhibition of growth at 10 µM (RXF 393): < 1% | inhibition of growth at 10 µM (SN12C): < 1% | inhibition of growth at 10 µM (UO-31): 24.6% | inhibition of growth at 10 µM (PC-3): < 1% | inhibition of growth at 10 µM (DU-145): < 1% | inhibition of growth at 10 µM (MCF7): 1% | inhibition of growth at 10 µM (MDA-MB-231): < 1% | inhibition of growth at 10 µM (BT-549): < 1% | inhibition of growth at 10 µM (T47D): < 1% | inhibition of growth at 10 µM (MDA-MB-468): < 1%
